The RNAGym collection of RNA variant scans (doi:10.1126/science.aae0568)
Variants at the floor of the assay were thinned out.

B1: tRNA (parent)
chain: GUUCCGUUGGCGUAAUGGUAACGCGUCUCCCUCCUAAGGAGAAGACUGCGGGUUCGAGUCCCGUACGGAACG

Variants of: B1
Assay: yeast fitness relative to wild type (ratio to wild type); higher = fitter; tRNA-Arg(CCU), competitive growth, 37 C, YPD
Procedure, shortened: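 Genotype frequency changes were the basis for Darwinian fitness relative to wild type. The frequencies came from 100-nucleotide paired-end sequencing of gene amplicons from the start population and each end population of pooled yeast strains with tRNA-Arg(CCU) gene variants at the native locus. Competition ran in YPD at 37°C for 24 hours in six replicates, genotypes needed ≥ 100 starting reads, and estimates < 0.5 were set to 0.5.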

Variant	yeast fitness
GUUCCGUUGGCGAAAUGGUAACGCGUCUCCCACCUAAGGAGAAGACUGCGGGUUCGAGUCCCGUACGGAACG	0.69
GUACCGUUAGCGUAAUGGAAACGCGUCUCCCUCCUAAGGAGAAGACUGCGGGUUCGAGUCGCGUACGGAACG	≤ 0.5
GUUCCGUUGGCGUAAUGGCGACGCGUCUCCCUCCUAAGGAGAAGACUGCGGGUUCGAGUCCCGUACGGAACG	0.964
GUACCGUUGGCGUAAUGGUAACGCGUCUCGCUCCUAAGGAGAAGACUGCGGGUUCGCCUCCCGUACGGAACG	≤ 0.5
GUUCCGUUGGCGUAAUGGUAACGCGUCUCUCUCCUAAGGAGAAGACUGCGAGUUCGAGUCCCGUACGGAACG	0.7
GUUCCGUUGGCGUAAUGGUAACGCGUCUCCCUCCUAAGGAGCAGACUACGGGUUCGAGUCCUGUACGGAACG	1.03
GUUCCGUUGGCGUAAUGGUAUCGCGUCUCCCUGCUAAGGACAAGACUGCGGGUUCGAGUCCCGUACGGAACG	≤ 0.5
GAUCCGUUAGCGAAAUGGUAACGAGUCUCCCUCCUAAGGAGAAGCCUGCGGGUUCGAGUCCCGAACGGAACG	0.537
GUUCCGUUGGCGUAAUGGUCACGGGUCUCCCUCCUAAGGAGAAGACUGCGGGUUCAAGUCCAGUACGGAACG	≤ 0.5
GUUCCGUUGGCGUAAUGGUAACGCGUCUCCCUCCUAUGGAGAAGACUGCGGGUUAGAGUUCCGUACGGAACG	≤ 0.5
GUUCCGUUGGCGUAAUGGUAACGCGUCUCCCUCCUUAGGAGAAGACUGCGGAUUCGAGUGCCGUACGGAACG	≤ 0.5
GCUCCGUUGGCGUAAUGGUAACGCGUCUCCCCCCUAAGGAGAAGACUGCGGGUUCGAGUCCCGUACGGAACG	0.973
GUUGCGUUGGCGUAAUGGUAACGAGUCUCCCUCCUAAGGAGAAGACUGCGGGUUCGAGUCCCGUACGGAACG	0.634
GUUCCGUUGGCGAAAUGGUGGCGCGUCUCCCUCCUAAGGAGAAGACUGCGGGUUCGAGUCCCGUCCGGAACG	≤ 0.5
GUUCCGUUGGCGUAAUGGUAACGGGUCUCCCUCCUAGGGAGAAGACUGCGGCUUCGAGUCCCGCACGGAACG	0.602
GUUCCGUUGGCGUAAUGGUAACGCGUCUCCCUCGUAAGGAGUAGACUGCGGGUUCGAGUCCCGUACGCAACG	≤ 0.5
GUUCCGUUGGCGUAAUGGAAACGCGUCUCCCUCCUAAGGAGGAGACUGCGGGUUCGAGUCCCGUCCGGCGCG	≤ 0.5
GUUCCGUUGGAGUAAUGGUAACGCGUCUCCCUCAUAAGGAGAAGACUGCGGGUUUGAGUACCGUACGGAACG	≤ 0.5
GUUCCGUUGGUGUAAUGGUAACGCCUCUCCCUCAUAAGGAGAAGACUGCGGGUUCGAGUCCCGUACGGAACG	0.557

Variant	yeast fitness
GUUGCGUUGGCGUAAUGGUAACGCGUCUCCGUCCUAAGGAGAAGACUGCGGGUUCGAGUCCCGUACGGAACG	0.761
GUCCCGUUGGCGUAGUGGUAACGCGUCUCCCUCCUAAGGAGAAGACUGGGGGUUCGAGUCCCGUACGGAACG	0.556
GCUCCGUUGGCGUCGAGGUAACGCGUCUCCCUCCUAAGGAGAAGACUGCGGGUUCGAGUCCCGUACGGAACG	≤ 0.5
GUUCCGUUGGCGUAAUGCUAACGCGUCUUCCUCCUAAGGAGAAGACUGCGGGUUCGAGUCCCGUACGGCACG	≤ 0.5
GUUCAGUUGGCGUAAUGGUAACGCGUCUCCCUCCUAAGGAGAAGACUGCGGGUCCGAGUCCCGUACGGAACG	0.722
GUUGCCUUGGCGUAAUGGUAACGCGUCUCCCUCCUAAGGUGAAGGCUGCGGGUUAGAGUCCCGUACGGAACG	≤ 0.5
GUUCCGUUGGCGUAGUGGUAACGCGUAUCCCUCCUAAGGAGAAGAUUGCGGGUUCGAGUCCCGUACGGAACG	0.627
GAUCCGUUCGCGUAAUAGUAACGCGUCUCCCUCCUAAGGAGAAGACUGCGGGUUCGAGUGCCGUACGGAACG	0.572
GGUCCGUUGGCGUAAUGGUAACGCGUCUCCCUCCUAAGGAGGAGACUGCGGGUUCGAGUCCCGUACGGAACG	0.866
GUUCCGUUGGCGUAAUGGUAACGGGUCUCCCACCUAAGGAGCAGACUGCGGGUUCGAGUCCCGUUCGGAACG	≤ 0.5
GUUCCGUUGGCGUAAUGGUAACGCGUCUCCCUGCUAAGGAGAAGCCUGCGGGUUCGAGUCCCGUACGGAACG	0.684
GUUCCGUUGGCGUAAUGGUAACGCGUCUCCUUCCUAAGGAGAAGACUGGGGAUUCGAGUCCUGUACGGAACG	≤ 0.5
GUUCCGUUGGCGUUAUGGUAACGGGUCUCCCUCCUAAGGAAAAAACUGCGGGUUCGAGUCCCGUACGGAACG	≤ 0.5
GUUCCGUUGGCGUAAUGGUAACGCGUGUCCAUCCUAAGGAGAAGACUGCGGGUUCAAGUCCCGUACGGAACG	≤ 0.5
GUUCCGUUGGCGUAAUGGUAACGCAUCUCCCUCCUAAGGAAAAGAGUGCAGGUUCGAGUCCAGUACGGAACG	≤ 0.5
GUUCCGUUGGCGUAAUGGUAAUGCGUCUCCCUCCUAAGGAGAAGACUGCUGGUUCGAGUCCCGUACGGAACG	0.669
GUUCCGUUGGCGUAAUGGUAACGCGACUCCCCCCUAAGGAGAAGACUGGGGGUUCGAGUCCCGUACGGAACG	0.575
GUUCCGUUGGCGUAAUGGUAACGCGUCUCCCUCCUAAGGAGAAGACUGCGGGUUCGACUCCCGUACGGAACG	0.992
GUUCCGUUGGCGUAAUGGUAACGCGUCUCCCUCCGAAGGAGAAGACUGCGGGUACGAGUCCUGUACGAAACG	≤ 0.5
